Our source for the Supression and G Index values is ChEMBL document CHEMBL1121602, “Analogues of 8-[[6-(diethylamino) hexyl]amino]-6-methoxy-4-methylquinoline as candidate antileishmanial agents” (1980).

Assay [1] deals with Cricetinae gen. sp. In words: Antileishmanial activity against Leishmania donovani in hamsters at a concentration of 13 mg/kg. Format: functional. In outline:
(§1)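 L. donovani infection in hamsters, following an earlier-cited protocol. Meglumine antimoniate was the reference drug. A G index, the activity of each test agent relative to the reference, was calculated from the dose-response data.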

The subject of assay [2] is Cricetinae gen. sp. Description: Antileishmanial activity against Leishmania donovani in hamsters at a concentration of 0.20 mg/kg. The note with it: dose 0.2 mg/kg. Type of assay: functional. The gist of the method: as §1
Assay [3] can be described thus: G index = SD90 for meglumine antimoniate / SD90 for the compound. Type of assay: functional. In outline: as §1
Assay [4] has as its system Cricetinae gen. sp. Description: Antileishmanial activity against Leishmania donovani in hamsters at a concentration of 0.81 mg/kg. Format: functional. The gist of the method:
as §1

Assay [5] deals with Cricetinae gen. sp. Description: Antileishmanial activity against Leishmania donovani in hamsters at a concentration of 13 mg/kg (toxic). Format: functional. In outline:
as §1

Assay [6] deals with Cricetinae gen. sp. Description: Antileishmanial activity against Leishmania donovani in hamsters at a concentration of 52 mg/kg. Format: functional. The gist of the method: as §1
The test system of assay [7] is Cricetinae gen. sp. Description: Antileishmanial activity against Leishmania donovani in hamsters at a concentration of 0.05 mg/kg. Format: functional. The gist of the method:
as §1

For assay [8], the system named is Cricetinae gen. sp. Description: Antileishmanial activity against Leishmania donovani in hamsters at a concentration of 13 mg/kg; I = inactive. Format: functional, organism-based. The arrangement: dose 13 mg/kg. In outline:
as §1

For assay [9], the system named is Cricetinae gen. sp. Description: Antileishmanial activity against Leishmania donovani in hamsters at a concentration of 208 mg/kg. Type of assay: functional. The gist of the method:
as §1

Assay [10] has as its system Cricetinae gen. sp. In words: Antileishmanial activity against Leishmania donovani in hamsters at a concentration of 0.81 mg/kg; I = inactive. Format: functional, organism-based. The arrangement: dose 0.81 mg/kg. The gist of the method: as §1

The source made the active and inactive calls. The rule behind the calls is not given here.

Turning to `CCN(CC)CCCCCCCNc1cc(OC)cc2c(C)ccnc12.Cl.Cl`, the values for the Supression in the assay with Cricetinae gen. sp. [1], with Cricetinae gen. sp. [2] and with Cricetinae gen. sp. [4] were 100%, 73.1% and 99.8%, respectively. In assay [3], this molecule returned a G Index of 96.8.

For `CCN(C(C)C)C(C)CCCCCNc1cc(OC)cc2c(C)ccnc12.Cl.Cl` (stereo unspecified), the Supression came out at 97.3% with Cricetinae gen. sp. [2], 100% with Cricetinae gen. sp. [4] and 95.4% with Cricetinae gen. sp. [5].

Take `CCN(CCO)CCCCCCNc1cc(OC)cc2c(C)ccnc12.Cl`: the values for the Supression in the assay on Cricetinae gen. sp. [1] and in the assay on Cricetinae gen. sp. [6] were 79.2% and 95.4%, respectively. In assay [3], this molecule displayed a G Index of 3.4.

In the case of `CCN(CC)CCCCCNc1cc(OC)cc2c(C)ccnc12`, the Supression in the assay on Cricetinae gen. sp. [1] stood at 100%; in the assay on Cricetinae gen. sp. [2] it was 91.5%; with Cricetinae gen. sp. [4], 100%; with Cricetinae gen. sp. [6], 100%. The same molecule yielded a G Index in assay [3] of 178.

In the case of `COc1cc(NCCCCCCNCCO)c2nccc(C)c2c1.Cl`, the Supression in the assay on Cricetinae gen. sp. [1] was found to be 99.9%. This molecule also gave a G Index in [3] of 300.

As for `CCN(CC)CCCCCCNc1cc(OC)cc2c(C)ccnc12` [SITAMAQUINE], the Supression in the assay with Cricetinae gen. sp. [7] amounted to 83.7%; in the assay on Cricetinae gen. sp. [2], 99.6%; in the assay with Cricetinae gen. sp. [4], 100%. The molecule also returned a G Index in assay [3] of 474.

Regarding `COc1cc(NCCCCCCNC2CCC2)c2nccc(C)c2c1.Cl`, the Supression in the assay on Cricetinae gen. sp. [1] amounted to 100%; with Cricetinae gen. sp. [4] it was 99.2%; with Cricetinae gen. sp. [6] it was 100%. For the same molecule, the G Index in assay [3] was found to be 188.

As for `COc1cc(NCCCCCCN(C(C)C)C(C)C)c2nccc(C)c2c1.Cl.Cl`, the Supression came to 20.2% in the assay on Cricetinae gen. sp. [7], 97.5% with Cricetinae gen. sp. [1], 97.4% in the assay on Cricetinae gen. sp. [2] and 100% in the assay on Cricetinae gen. sp. [4]. For the same molecule, in assay [3], the G Index stood at 310.

In the case of `CCN(CC)CCCCCCNc1cc(OC)c(OC)c2c(C)ccnc12.Cl.Cl`, the Supression is listed as 68% in the assay on Cricetinae gen. sp. [7], 99.9% in the assay with Cricetinae gen. sp. [1], 100% in the assay on Cricetinae gen. sp. [2] and 100% with Cricetinae gen. sp. [4]. The same molecule gave a G Index in assay [3] of 401.

As for `COc1cc(NCCCCCC(C)NC(C)C)c2nccc(C)c2c1.Cl` (stereo unspecified), the Supression with Cricetinae gen. sp. [2] is on record as 97.3%; in the assay on Cricetinae gen. sp. [4], 100%; in the assay with Cricetinae gen. sp. [5] it was 95.4%. In assay [3], the G Index amounted to 300.

For `CCCN(CCC)CCCCCCNc1cc(OC)cc2c(C)ccnc12.Cl`, the Supression turned out to be 31% with Cricetinae gen. sp. [7], 99.9% in the assay on Cricetinae gen. sp. [2] and 99.9% in the assay on Cricetinae gen. sp. [4]. The molecule further returned a G Index in assay [3] of 333.

Turning to `CCN(CC)CCCCCCNc1cc(OC)cc2c(C)cc(O)nc12`, the Supression entry in the assay with Cricetinae gen. sp. [8] and with Cricetinae gen. sp. [10] was “inactive” in each case. Besides, the Supression in the assay on Cricetinae gen. sp. [9] was determined as 62.8%.
